Screening results (PubChem BioAssay)
MEX-5 binding: MEX-5 zinc finger RNA-binding disruptors – biochemical, C. elegans, fluorescence polarization, MLPCN library, primary screen | activity score (negative = inhibition of binding), % at 10 µM | 300,000 tested, 0.38% active | MEX-5/FITC-TCR2 RNA binding; stronger effect = lower value;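 active = inhibition past about -25% in most replicates, and total fluorescence under double the plate's negative control median, limit read from the data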;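 also: 0% = DMSO and -100% = 5 µM competing unlabeled TCR2 RNA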
Target sequence (Q9XUB2 whole entry, looked up): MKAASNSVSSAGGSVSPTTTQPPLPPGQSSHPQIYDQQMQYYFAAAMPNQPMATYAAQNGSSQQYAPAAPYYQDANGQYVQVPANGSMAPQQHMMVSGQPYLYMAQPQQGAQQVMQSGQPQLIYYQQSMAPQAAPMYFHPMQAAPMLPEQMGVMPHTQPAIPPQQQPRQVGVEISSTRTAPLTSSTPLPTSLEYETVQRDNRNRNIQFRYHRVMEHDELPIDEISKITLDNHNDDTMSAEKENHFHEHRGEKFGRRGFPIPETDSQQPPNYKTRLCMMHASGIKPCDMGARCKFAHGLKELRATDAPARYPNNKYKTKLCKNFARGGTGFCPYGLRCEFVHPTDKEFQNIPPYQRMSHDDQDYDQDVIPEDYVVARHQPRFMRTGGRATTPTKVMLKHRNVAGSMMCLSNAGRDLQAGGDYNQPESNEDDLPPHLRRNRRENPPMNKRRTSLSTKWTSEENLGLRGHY
HCV core dimer: inhibitors of HCV core protein dimerization, primary screen, biochemical, TR-FRET, high-throughput; AID 1899, 2009; inhibition, % at 5 µM; 300,000 tested, 0.33% active; TR-FRET GST/Flag-core106 dimerization, 1536-well;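 active = inhibition above the mean of all tested compounds plus 3 SD, set per screening campaign, cut at about 45% in these data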
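assay system = GST-tagged and Flag-tagged HCV core protein residues 1-106 | controls = unlabelled core106 and no-GST-core106 wells | incubation = compound-protein-antibody incubation 4 h at 22.5 °C | probe or stimulus = Eu donor and XL665 acceptor anti-tag antibodies | read-out = % inhibition based on acceptor/donor emission ratio | signal = TR-FRET 671 and 617 nm emission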
DNA FID counter: compounds displacing fluorescent DNA intercalator, primary screen, artefact control for HCV NS3 helicase inhibitor project, biochemical, FID fluorescence. DNA fluorescent intercalator displacement. inhibition, % at 7.9 µM. 290,000 tested, 0.17% active. AID 1845, 2009; in the data active = inhibition above about 37%;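 also: 0% = vehicle and 100% = reference compound; higher means more ethidium bromide displaced from hairpin DNA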
NRP1-CendR mod: modulators of CendR peptide binding to NRP-1, primary screen, biochemical, fluorescence polarization, uHTS. Neuropilin-1 (Homo sapiens), O14786. FAM-RPARPAR peptide binding to NRP-1. inhibition, % at 25 µM. 360,000 tested, 0.85% active;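 active = inhibition or corrected inhibition above about 18%, plus a signal ratio from 0.5 to 1.5, limit read from the data, passing the limit was not always enough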
Starred values were filed as active, the others as inactive. An excerpt weighted towards active compounds, which were near 1.5% of everything screened.

`COc1cc(C)ccc1S(=O)(=O)NC(=O)Cn1nnc(COc2ccc3c(c2)CCCC3)c1C` gave NRP1-CendR mod -2.
For CCCS(=O)(=O)c1nc(S(=O)(=O)c2ccc(C)cc2)c(N2CCCC2)s1 the results were MEX-5 binding 3, HCV core dimer 2, DNA FID counter -2 and NRP1-CendR mod 19*.
For COc1ccc2oc(C(=O)Nc3ccc(N4CCOCC4)cc3)c(C)c2c1 the results were MEX-5 binding 2, HCV core dimer 86* and NRP1-CendR mod -8.
Screening CCc1cc(C(=O)OC)c(NC(=O)CN2CCN(C(=O)c3ccco3)CC2)s1 returned MEX-5 binding -1, HCV core dimer -1, DNA FID counter -41 and NRP1-CendR mod 26*.
For CCOC(=O)c1c(C)oc2c1c(C=NC1CCS(=O)(=O)C1)c(O)c1ccccc12 (stereo unspecified) the results were MEX-5 binding 2, HCV core dimer -3, DNA FID counter -1 and NRP1-CendR mod -7.
O=C(C[C@@H]1C/C=C\CC[C@@H](Cc2ccc(F)cc2)C(=O)OC[C@@H]2CCCN2C1=O)NCCO was read as NRP1-CendR mod 11.
Screening c1ccc(-c2ccc(OCCCNC3CCCC3)cc2)cc1 returned MEX-5 binding 0, HCV core dimer -6, DNA FID counter 41* and NRP1-CendR mod 1.
For O=c1[nH]c2ccc(N/C(=N/S(=O)(=O)c3ccccc3)c3ccccc3)cc2[nH]1 the results were MEX-5 binding 0, HCV core dimer -8, DNA FID counter -11 and NRP1-CendR mod 21*.
`COC(=O)c1c(C)oc2ccc(N(C(=O)Oc3ccccc3)S(=O)(=O)c3ccc(Cl)c([N+](=O)[O-])c3)cc12` gave MEX-5 binding 1, HCV core dimer 64*, DNA FID counter -1 and NRP1-CendR mod -9.
`C=C(C)C(=O)Oc1ccc(N=Nc2ccc(C)cc2)ccc1=O` gave NRP1-CendR mod 16.
`CC(C)Nc1ncnc2c1ncn2[C@H]1CN(Cc2ccc(F)cc2)C[C@@H](CO)O1` gave NRP1-CendR mod -10.
CCCCC1CC2=C(C(=O)OC(C)(C)O2)C(c2ccc(Cl)cc2)O1 (stereo unspecified) was read as NRP1-CendR mod -8.
Screening CCOCc1c(C(=O)Nc2ccccc2N2CCN(C)CC2)oc2ccccc12 returned NRP1-CendR mod -10.
For NC(CO)C(=O)NNCc1ccc(O)c(O)c1O (stereo unspecified) the results were MEX-5 binding -33*, HCV core dimer -17, DNA FID counter -5 and NRP1-CendR mod 5.
For Cc1nn(-c2ccccc2)c(N2CCCC2)c1/C=N/NC(=O)c1cc(-c2cccnc2)nc2ccccc12 the results were MEX-5 binding -28*, HCV core dimer 10, DNA FID counter -23 and NRP1-CendR mod 6.
For Cc1cccn2c(=O)c3cc(C#N)c(=NC(=O)c4ccncc4)n(CCCOC(C)C)c3nc12 the results were MEX-5 binding 32, HCV core dimer 9, DNA FID counter -4 and NRP1-CendR mod 3.
For COCc1c(C(=O)Nc2nnc(C3CC3)s2)oc2ccccc12 the results were NRP1-CendR mod -2.
`CSc1ccc(CN2CCC2(C)C(=O)Nc2cnc3ccccc3c2)cc1` (stereo unspecified) gave NRP1-CendR mod 6.
Screening CCN(CC)CCOC(=O)c1ccc(NC(=O)CCCN2C(=O)/C(=C/c3cccs3)SC2=S)cc1 returned MEX-5 binding 1, DNA FID counter 44* and NRP1-CendR mod -28.
Screening COc1cc(/C=C2/SC(=S)N(Cc3ccccc3)C2=O)cc(Cl)c1O returned MEX-5 binding 5, HCV core dimer 8, DNA FID counter 18 and NRP1-CendR mod 120.
O=C(Nc1ccnn1C1CCN(C(=O)c2c(F)cccc2F)CC1)C1CC1 was read as MEX-5 binding -1, HCV core dimer 1, DNA FID counter -4 and NRP1-CendR mod 25*.
`COC(=O)COc1ccc2cc(-c3ccccc3)c(=O)oc2c1` gave MEX-5 binding 1, HCV core dimer 1, DNA FID counter -14 and NRP1-CendR mod 11.
Screening O=S(=O)(Nc1ccc(Cl)cc1NS(=O)(=O)c1ccccc1)c1ccccc1 returned NRP1-CendR mod 17*.
`Cc1cc(C)n2nc(C(=O)Nc3ccc4c(c3)OCO4)nc2n1` gave MEX-5 binding -2, HCV core dimer 47*, DNA FID counter -3 and NRP1-CendR mod -2.
Screening CC1(OC(=O)c2cccs2)C(=O)C=C2C=C(c3ccc(C#N)cc3)OC=C2C1=O (stereo unspecified) returned MEX-5 binding -20 and HCV core dimer 15.
For O=C1N/C(=C/c2cccn2-c2ccccc2)C(=O)N1Cc1ccc(F)cc1 the results were MEX-5 binding -3, HCV core dimer 28, DNA FID counter -15 and NRP1-CendR mod -12.
COCCNC(=O)C(=O)Nc1cccc(Br)c1 was read as MEX-5 binding 2, HCV core dimer 1, DNA FID counter -3 and NRP1-CendR mod 29*.
Fc1ccc(C2=CC(c3ccc(Br)o3)n3ncnc3N2)cc1 (stereo unspecified) was read as HCV core dimer 13, DNA FID counter -6 and NRP1-CendR mod 135.
`Cc1ccc(NC(=O)COc2ccc3c(c2)OCO3)c(C)c1` gave NRP1-CendR mod 16*.
Cc1ccc(-c2cc(C(=O)N3CCN(c4ccc(F)cc4)CC3)c3ccccc3n2)o1 was read as MEX-5 binding 0, HCV core dimer 49*, DNA FID counter -31 and NRP1-CendR mod -4.
For O=C(c1cc(-c2ccccc2Cl)nc2ccccc12)N1CCC1 the results were MEX-5 binding 0, HCV core dimer -4 and NRP1-CendR mod 1.
N#Cc1ccccc1CSc1nc2ccc(NC(=O)c3ccccc3C(=O)O)cc2s1 was read as MEX-5 binding 4, HCV core dimer 47*, DNA FID counter 4 and NRP1-CendR mod -25.
For CC(=O)Nc1ccc(N/C(=N\S(=O)(=O)c2ccccc2)c2ccccc2)cc1 the results were MEX-5 binding -3, HCV core dimer -1, DNA FID counter -14 and NRP1-CendR mod 2.
Screening O=C(NCc1ccccc1)c1cc(C2COCCN2C(=O)C/C=C/c2ccccc2)on1 (stereo unspecified) returned NRP1-CendR mod -3.
O=C1c2ccccc2C(=O)N1/N=C/c1ccc(O)c(O)c1O was read as MEX-5 binding -53*, DNA FID counter 2 and NRP1-CendR mod -27.
Screening COC(=O)[C@H](CCSC)NC(=O)NC1CCN(Cc2ccccc2)CC1 returned MEX-5 binding -36*, HCV core dimer -3, DNA FID counter 1 and NRP1-CendR mod -8.
Screening CCOC(=O)[C@H]1[C@H]2COc3ccc(OC)cc3[C@@H]2N2C(=O)CN(Cc3ccco3)C(=O)[C@@]12C returned NRP1-CendR mod 22*.
CCOC(=O)N1CCN(C(=O)C2CCC(CNS(=O)(=O)c3ccc(Cl)cc3)CC2)CC1 (stereo unspecified) was read as MEX-5 binding 0, HCV core dimer 0, DNA FID counter -7 and NRP1-CendR mod 27*.
